This is an account of results in ChEMBL document CHEMBL2169744, “Discovery and optimization of potent and selective imidazopyridine and imidazopyridazine mTOR inhibitors” (Bioorg Med Chem Lett, 2012).

In data set [1] the target is Serine/threonine-protein kinase mTOR (Homo sapiens, UniProt P42345). The experiment in a line: Inhibition of mTOR by LanthaScreen assay.
Data set [2] is described as follows: Solubility of the compound in simulated intestinal fluid. It is filed as physicochemical.
Data set [3] is described as follows: Volume of distribution at steady state in rat at 0.5 mg/kg, iv. It is filed as ADME, organism-based. Set-up: dose 0.5 mg/kg, route intravenous. Particulars: in vivo, read-out: Vdss.
A short description of data set [4]: Plasma protein binding in rat at 5 mg/kg, po. It is filed as ADME, organism-based. Set-up: dose 5 mg/kg, route oral. Particulars: read-out: PPB (converted).
Data set [5] in a line: Clearance in rat at 0.5 mg/kg, iv. The settings on record: in vivo. Details: dose 0.5 mg/kg, route intravenous. It is filed as ADME, organism-based.
The nature of data set [6]: Inhibition of mTORC1-mediated 4EBP1-phosphorylation in human U87 cells. It is filed as cell-based, U-87MG ATCC. Particulars: Homo sapiens, U-87 MG; read-out: IC50.
The nature of data set [7]: Half life in rat at 0.5 mg/kg, iv. Set-up: dose 0.5 mg/kg, route intravenous. It is filed as ADME, organism-based. Particulars: in vivo.
Data set [8] in a line: Oral bioavailability in rat at 5 mg/kg. Particulars: in vivo. It is filed as ADME, organism-based. The procedure, abridged: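 Rat oral PK at 5.0 mpk in 1% Tween 80, 2% HPMC, 97% H2O, pH 2.2 (methanesulfonic acid).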
A short description of data set [9]: AUC in rat at 0.5 mg/kg, iv. It is filed as ADME, organism-based, Plasma. Set-up: dose 0.5 mg/kg, route intravenous. Particulars: plasma.
The species named for the next data set is Rattus norvegicus. Description: Unbound clearance in rat. The settings on record: in vivo. It is filed as ADME, organism-based.
The target of data set [10] is Phosphatidylinositol 4,5-bisphosphate 3-kinase catalytic subunit alpha isoform (Homo sapiens, UniProt P42336). The experiment in a line: Inhibition of PI3Kalpha by AlphaScreen assay. (In general: In Alpha technology, singlet oxygen from a donor bead excites a nearby acceptor bead.)
Chain of Phosphatidylinositol 4,5-bisphosphate 3-kinase catalytic subunit alpha isoform (P42336 whole entry, canonical isoform): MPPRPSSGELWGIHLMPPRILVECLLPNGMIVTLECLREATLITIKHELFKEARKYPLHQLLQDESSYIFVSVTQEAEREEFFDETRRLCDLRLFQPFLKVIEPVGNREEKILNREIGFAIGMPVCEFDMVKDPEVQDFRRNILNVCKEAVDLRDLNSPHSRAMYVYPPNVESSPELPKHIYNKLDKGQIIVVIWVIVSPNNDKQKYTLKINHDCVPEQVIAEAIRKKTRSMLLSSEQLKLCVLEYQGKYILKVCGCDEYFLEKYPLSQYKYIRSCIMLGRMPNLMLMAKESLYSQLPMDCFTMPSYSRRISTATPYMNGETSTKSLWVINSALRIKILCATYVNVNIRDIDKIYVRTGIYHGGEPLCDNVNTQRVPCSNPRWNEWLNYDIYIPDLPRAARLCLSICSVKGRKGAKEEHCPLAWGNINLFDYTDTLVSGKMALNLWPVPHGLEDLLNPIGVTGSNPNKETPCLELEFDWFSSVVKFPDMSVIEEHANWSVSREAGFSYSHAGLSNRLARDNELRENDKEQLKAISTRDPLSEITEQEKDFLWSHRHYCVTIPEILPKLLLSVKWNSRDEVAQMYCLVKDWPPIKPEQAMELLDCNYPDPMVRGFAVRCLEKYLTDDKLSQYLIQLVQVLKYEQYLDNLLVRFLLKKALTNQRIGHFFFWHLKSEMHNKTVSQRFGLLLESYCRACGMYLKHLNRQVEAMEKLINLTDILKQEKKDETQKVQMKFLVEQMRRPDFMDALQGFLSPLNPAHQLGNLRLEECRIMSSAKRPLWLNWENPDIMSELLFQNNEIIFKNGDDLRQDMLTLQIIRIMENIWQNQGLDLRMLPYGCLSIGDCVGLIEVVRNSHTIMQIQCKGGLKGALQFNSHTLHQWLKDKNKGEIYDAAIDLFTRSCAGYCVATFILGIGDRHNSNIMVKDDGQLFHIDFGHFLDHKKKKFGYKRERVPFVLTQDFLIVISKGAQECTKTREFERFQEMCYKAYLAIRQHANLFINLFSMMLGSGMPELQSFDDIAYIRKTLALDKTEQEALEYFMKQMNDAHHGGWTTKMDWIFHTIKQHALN
Data set [11] is described as follows: Efflux ratio of apparent permeability from basal to apical to apical to basal side of pig LLC-PK1 cells. It is filed as ADME, cell-based, Sus scrofa.
Data set [12] is described as follows: Apparent permeability from apical to basal side of pig LLC-PK1 cells. It is filed as ADME, cell-based, Sus scrofa.
Data set [13] is described as follows: Apparent permeability from basal to apical side of pig LLC-PK1 cells. It is filed as ADME, cell-based, Sus scrofa.
Data set [14] in a line: Oral bioavailability in rat at 1 mg/kg. It is filed as ADME, organism-based. Particulars: in vivo.
A short description of data set [15]: Solubility of the compound in phosphate buffered saline. It is filed as physicochemical.
Data set [16] in a line: Solubility of the compound in 0.01 N HCl. It is filed as physicochemical. Particulars: buffer.
Data set [17] is described as follows: Inhibition of mTORC1-mediated pS6 Ser240/244-phosphorylation in human U87MG cells. It is filed as cell-based, U-87MG ATCC. Particulars: U-87 MG. The procedure, abridged: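 Cell assay in U87MG cells measuring phosphorylation of the mTOR substrate S6 (S240/244), n ≥ 2.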
Data set [18] is described as follows: Oral bioavailability in rat at 2 mg/kg. It is filed as ADME, organism-based. The settings on record: in vivo.
Data set [19] is described as follows: Clearance in rat at 0.3 mg/kg, iv. Particulars: in vivo. It is filed as ADME, organism-based. Details: dose 0.3 mg/kg, route intravenous. The procedure, abridged: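 Rat IV pharmacokinetics at 0.3 mpk, formulation 100% DMSO.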

Values after ≈ are worked out from the molar mass of the structure shown.

In the case of `Cc1nc(N)cc(-c2c(Nc3cc[nH]n3)nc3cccnn23)n1`, the IC50 in data set [1] turned out to be 13 nM; in [6] it was 210 nM; in data set [10], 763 nM. The compound also had a solubility in data set [2] of 150 µg/mL (≈ 488 µM). The Vd in data set [3] is 2 L/kg. For the same compound, the fraction unbound in data set [4] was 0.088. Besides, the clearance in [5] is 38.3 mL/min/kg. The compound also had a half-life in data set [7] of 51 min. This compound also registered a bioavailability in data set [8] of 100%. In data set [9], the AUC stood at 1 µM·h. In the data set filed under Rattus norvegicus, this compound yielded a CL free of 435 mL/min/kg.
Regarding `Cc1nc(N)nc(-n2c(Nc3ccn[nH]3)nc3ccccc32)n1`, the efflux ratio in data set [11] came to 1.7. Besides, in [12], the Papp A→B was determined as 20.3 ×10⁻⁶ cm/s. The figures for the IC50 in [1] and in [17] were 23 nM and 166 nM, respectively. Moreover, the solubility was 8.4 µg/mL (≈ 27.3 µM) in [2], 8.4 µg/mL (≈ 27.3 µM) in data set [15] and 3.7 µg/mL (≈ 12 µM) in data set [16]. For the same compound, the Papp B→A in [13] worked out at 35.4 ×10⁻⁶ cm/s. This compound also came in with a bioavailability in data set [14] of 6%.
With `Cc1nc(N)cc(-c2c(Nc3cc[nH]n3)nc3ccccn23)n1`, the IC50 in [1] turned out to be 65 nM; in data set [6], 507 nM; in data set [10] it was 5840 nM. Moreover, in data set [2], the solubility is 162 µg/mL (≈ 529 µM). The Vd in data set [3] came to 1.2 L/kg. In data set [18], this compound registered a bioavailability of 2%. This compound showed a clearance in [19] of 68.3 mL/min/kg. Further, in data set [7], the half-life is 15 min. In the data set filed under Rattus norvegicus, this compound came in with a CL free of 515 mL/min/kg.

A word on the IC50: it is the concentration that inhibits the measured activity by half. For orientation: solubility means how much of the substance goes into solution per volume. As usually defined, the clearance is the volume of plasma or blood freed of the substance per unit of time. Low values mean inefficient removal, high ones efficient removal. In general, half-life refers to the time needed for the level to fall by half in the phase considered. A high value points to slow decline. A word on the bioavailability: it is the share of a dose that reaches the circulation, judged against a reference dose that is usually intravenous. Low values mean poor availability, high ones good availability. The AUC is concentration integrated over time. As a reminder, the efflux ratio is a quotient of directional permeabilities that is used to spot active efflux. Broadly, the Papp A→B is how fast a substance crosses the layer from the apical side. By Papp B→A is commonly meant how fast a substance crosses the layer from the basolateral side.
